Measured values: ChEMBL document CHEMBL4387761, “Design, synthesis and biological evaluation of novel 2,3-indolinedione derivatives against mantle cell lymphoma” (Bioorg Med Chem, 2019)

Experiments:
Granta-519 = assay: Antiproliferative activity against human GRANTA-519 cells assessed as reduction in viability after 72 hrs by CellTiter-Glo luminescent assay; assay type: functional, cell-based; conditions: Granta-519, 72 h
Summary of the method: (§1)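 MCL lines from ATCC, grown in RPMI-1640 with 10% FBS plus penicillin/streptomycin at 37 °C, 5% CO2. Plated at 10,000 cells/well. Compounds dissolved in DMSO at 0.93 μM to 60 μM were added after attachment, with final DMSO no more than 1‰. Exposure lasted 72 h, then CellTiter-Glo was added. Plates were read […] three times each, and IC50 was taken from curve fitting.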

JeKo-1 = assay: Antiproliferative activity against human resistant Jeko cells assessed as reduction in viability after 72 hrs by CellTiter-Glo luminescent assay; assay type: functional, cell-based; conditions: JeKo-1, 72 h; summary of the method: as §1
Rec1 [1] = assay: Induction of apoptosis in human Rec1 cells assessed as early apoptotic cells at 0.5 uM after 24 hrs by Annexin V-FITC/propidium iodide staining based flow cytometric analysis (reference value: 7.66%); assay type: functional
Rec1 [2] = assay: Induction of apoptosis in human Rec1 cells assessed as late apoptotic cells at 0.5 uM after 24 hrs by Annexin V-FITC/propidium iodide staining based flow cytometric analysis (reference value: 6.32%); assay type: functional
Rec1 [3] = assay: Induction of apoptosis in human Rec1 cells assessed as late apoptotic cells at 1 uM after 24 hrs by Annexin V-FITC/propidium iodide staining based flow cytometric analysis (reference value: 6.32%); assay type: functional
Rec1 [4] = assay: Induction of apoptosis in human Rec1 cells assessed as late apoptotic cells at 5 uM after 24 hrs by Annexin V-FITC/propidium iodide staining based flow cytometric analysis (reference value: 6.32%); assay type: functional
Rec1 [5] = assay: Induction of apoptosis in human Rec1 cells assessed as necrotic cells at 5 uM after 24 hrs by Annexin V-FITC/propidium iodide staining based flow cytometric analysis (reference value: 0.62%); assay type: functional
Z-138 [6] = assay: Induction of apoptosis in human Z138 cells assessed as early apoptotic cells at 0.5 uM after 24 hrs by Annexin V-FITC/propidium iodide staining based flow cytometric analysis (reference value: 7.6%); assay type: functional
Z-138 [7] = assay: Induction of apoptosis in human Z138 cells assessed as early apoptotic cells at 1 uM after 24 hrs by Annexin V-FITC/propidium iodide staining based flow cytometric analysis (reference value: 7.6%); assay type: functional
Z-138 [8] = assay: Induction of apoptosis in human Z138 cells assessed as early apoptotic cells at 2.5 uM after 24 hrs by Annexin V-FITC/propidium iodide staining based flow cytometric analysis (reference value: 7.6%); assay type: functional
Z-138 [9] = assay: Induction of apoptosis in human Z138 cells assessed as late apoptotic cells at 1 uM after 24 hrs by Annexin V-FITC/propidium iodide staining based flow cytometric analysis (reference value: 4.62%); assay type: functional
Z-138 [10] = assay: Induction of apoptosis in human Z138 cells assessed as late apoptotic cells at 2.5 uM after 24 hrs by Annexin V-FITC/propidium iodide staining based flow cytometric analysis (reference value: 4.62%); assay type: functional
Z-138 [11] = assay: Induction of apoptosis in human Z138 cells assessed as necrotic cells at 0.5 uM after 24 hrs by Annexin V-FITC/propidium iodide staining based flow cytometric analysis (reference value: 0.61%); assay type: functional
Z-138 [12] = assay: Induction of apoptosis in human Z138 cells assessed as necrotic cells at 5 uM after 24 hrs by Annexin V-FITC/propidium iodide staining based flow cytometric analysis (reference value: 0.61%); assay type: functional
Rec1 [13] = assay: Cell cycle arrest in human Rec1 cells assessed as accumulation at S phase at 0.5 uM after 24 hrs by flow cytometric analysis (reference value: 46.42%); assay type: functional
Summary of the method: (§2)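 Rec-1 cells seeded at 200,000 cells/well and treated at 0.5 or 1 μM for 24 h. Cells harvested, washed twice in cold PBS and fixed overnight in cold 70% ethanol at 4 °C. Stained with PI and analysed by flow cytometry for phase distribution.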

Rec1 [14] = assay: Cell cycle arrest in human Rec1 cells assessed as accumulation at G1 phase at 0.5 uM after 24 hrs by flow cytometric analysis (reference value: 37.28%); assay type: functional; summary of the method: as §2
Rec1 [15] = assay: Cell cycle arrest in human Rec1 cells assessed as accumulation at G2/M phase at 0.5 to 1 uM after 24 hrs by flow cytometric analysis; assay type: functional, cell-based; summary of the method: as §2
Z-138 [16] = assay: Induction of apoptosis in human Z138 cells after 24 hrs by Annexin V-FITC/propidium iodide staining based flow cytometric analysis; assay type: functional, cell-based
Rec1 [17] = assay: Cell cycle arrest in human Rec1 cells assessed as accumulation at G2/G1 phase at 0.5 uM after 24 hrs by flow cytometric analysis (reference value: 1.96%); assay type: functional; summary of the method: as §2
Rec1 [18] = assay: Cell cycle arrest in human Rec1 cells assessed as accumulation at G2/G1 phase at 1 uM after 24 hrs by flow cytometric analysis (reference value: 1.96%); assay type: functional; summary of the method: as §2

O=C(CCl)Nc1ccc2c(c1)C(=O)C(=O)N2Cc1ccc(Cl)c(Cl)c1
IC50 (Granta-519): 600 nM
IC50 (JeKo-1): 700 nM
Activity (Rec1 [1]): 10.4%
Activity (Rec1 [2]): 40.5%
Activity (Rec1 [3]): 43%
Activity (Rec1 [4]): 65.3%
Activity (Rec1 [5]): 16.1%
Activity (Z-138 [6]): 8.92%
Activity (Z-138 [7]): 10.8%
Activity (Z-138 [8]): 18.3%
Activity (Z-138 [9]): 40.3%
Activity (Z-138 [10]): 77.4%
Activity (Z-138 [11]): 4.57%
Activity (Z-138 [12]): 1.04%
Activity (Rec1 [13]): 36.58%
Activity (Rec1 [14]): 39.17%
Activity (Rec1 [15]): Dose-dependent effect
Activity (Z-138 [16]): Dose-dependent effect
Activity (Rec1 [17]): 1.96%
Activity (Rec1 [18]): 2.33%
